What all share (format): functional, cell-based
In test [1] the test system is LoVo. Kind of test: Induction of apoptosis in human wild type LoVo cells assessed as increase in hyplodiploid cells after 24 hrs by flow cytometry. The essentials:
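Apoptosis measured in LoVo WT cells after 24 h exposure as the percentage of hypodiploid cells (loss of fragmented DNA), determined by flow cytometry.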

Test [2] relates to LoVo. The test can be described thus: Cytotoxicity against human wild type LoVo cells at 100 uM after 24 hrs by MTS assay. Put shortly:
(§1)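 LoVo WT human colon adenocarcinoma cells grown in D-MEM F12 with 10% FBS, penicillin/streptomycin, 37 °C, 5% CO2. Seeded 1 × 10^4 cells/well, medium replaced after 1 day with exposure medium containing test agents (0.1–300 µM; DMSO 0.3% or less). After 1–3 day exposure, MTS/PMS added for 2 h at 37 °C; formazan absorbance read at 490 nm. Viability expressed relative to DMSO-only controls.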

Test [3] deals with LoVo. The test can be described thus: Cytotoxicity against human wild type LoVo cells after 48 hrs by MTS assay. The essentials:
as §1

Test [4] deals with LoVo. Kind of test: Cytotoxicity against human wild type LoVo cells after 24 hrs by MTS assay. The essentials:
as §1

Molecules are shown by their SMILES. Calls of active or inactive are those of the source. No cut-off for these calls is given here.

As a reminder, the IC50 is the concentration that gives 50% inhibition.

For `Oc1ccc2cc(O)ccc2c1`, the result in test [1] was inactive.

For `CC1(C)CCc2cc(CCO)ccc2O1`, in test [2], the result was inactive.

For `CC1(C)CCc2c(ccc3cc(O)ccc23)O1`, the outcome in test [1] was Active. Moreover, the IC50 in test [3] turned out to be 27.4 µM; in test [4], 34.5 µM.

In the case of `CC1(C)CCc2c(ccc3c4c(ccc23)OC(C)(C)CC4)O1`, the outcome in test [1] was inactive. In addition, the IC50 in test [3] is 395 µM; in test [4], 258 µM.

The values above are taken from ChEMBL document CHEMBL1153481, “Chromane derivatives of small aromatic molecules: Chemoenzymatic synthesis and growth inhibitory activity on human tumor cell line LoVo WT” (Bioorg Med Chem, 2009).
